Assay outcomes as filed in PubChem BioAssay.
In the library only some 2.7% were active in any assay of this set; here they are far more common.
MC4R antag cAMP – MC4R antagonists of cAMP signaling, primary screen, cell-based, TR-FRET, antagonist arm of biased-ligand search. Melanocortin receptor 4 (Homo sapiens), P32245. MC4R-expressing cells, MTII-stimulated cAMP, LANCE TR-FRET. inhibition, % at 6.5 µM. 360,000 tested, 0.48% active. AID 540295, 2011;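 active means inhibition above its plate's cutoff, the mean of tested wells on that plate plus 3 SD, cut at about 29% in these data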;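 further: 0% = Melanotan II alone and 100% = Melanotan II plus saturating MCL0020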
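material = U2OS cells stably expressing human melanocortin 4 receptor (MC4R) | also added = Melanotan II challenge | dosing = single nominal compound dose of 6.5 µM | detection = TR-FRET with Eu-cAMP and labeled anti-cAMP, 671 nm | replication = singlicate | timing = compound 30 min, challenge 1 h, detection 1 h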
Rev-erbA mod – modulators of Rev-erb alpha DNA binding, primary screen, biochemical, FITC-DNA, fluorescence polarization, uHTS | Rev-erbα–FITC-DNA binding, 90 min | 370,000 tested, 0.79% active | activity, % at 10 µM;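 active means activity above about 14%, limit read from the data; passing the limit was not always enough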;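 further: 0% = DMSO wells with 35 nM protein and 100% = DMSO wells with 750 nM protein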
PG9 Ab binder – binders of HIV-1 gp120 antibody PG9, primary screen, biochemical, TR-FRET; TR-FRET gp120-PG9 antibody binding; inhibition, % at 6.7 µM; 360,000 tested, 0.43% active; AID 624416, 2012; in the data active means inhibition above about 8.5%
NR2E3 ag-1 – inhibitors of NR2E3-RetCOR corepressor binding, primary screen, NR2E3 agonist project, biochemical, TR-FRET, GST-NR2E3, biotin-RetCOR; Photoreceptor-specific nuclear receptor (Homo sapiens), Q9Y5X4; 1536-well; inhibition of corepressor binding, % at 4.78 µM; 320,000 tested, 0.12% active;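 active means percent inhibition above the cutoff of mean plus 3 SD of all tested compounds, set per screening campaign, cut at about 20% in these data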;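 further: 0% = DMSO wells and 100% = biotin wells as full block of FRET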
Target sequence (Q9Y5X4 whole entry, looked up): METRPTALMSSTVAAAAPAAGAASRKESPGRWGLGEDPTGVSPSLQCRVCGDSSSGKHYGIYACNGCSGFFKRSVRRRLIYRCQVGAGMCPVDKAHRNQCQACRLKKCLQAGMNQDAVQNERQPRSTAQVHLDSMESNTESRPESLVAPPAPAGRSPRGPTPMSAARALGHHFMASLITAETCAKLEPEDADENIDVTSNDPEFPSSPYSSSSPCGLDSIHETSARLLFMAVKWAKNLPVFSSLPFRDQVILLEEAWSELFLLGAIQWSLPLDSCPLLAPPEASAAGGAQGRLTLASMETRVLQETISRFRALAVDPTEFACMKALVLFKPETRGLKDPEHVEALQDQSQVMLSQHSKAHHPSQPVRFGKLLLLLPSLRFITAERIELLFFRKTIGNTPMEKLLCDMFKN
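Format: 1536-well format; test system: GST-NR2E3 and biotin-RetCOR proteins; read-out basis: percent inhibition of TR-FRET ratio; timing: 5 h incubation at 4 °C; detection: time-resolved FRET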
NR2E3 ag-2 – NR2E3 agonists in two-hybrid cells, primary screen, cell-based, luminescence, CHO-S, Gal4-NCOR/VP16-NR2E3. Photoreceptor-specific nuclear receptor (Homo sapiens), Q9Y5X4. luciferase. inhibition of corepressor binding, % at 3.98 µM. 360,000 tested, 0.35% active;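 active means inhibition above the mean of all tested compounds plus 3 SD, cut at about 70% in these data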;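 further: 0% = DMSO with NR2E3 transfected cells and 100% = cells lacking NR2E3 construct; higher means lower luciferase signal from less NR2E3 corepressor binding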
MC4R barr agon – MC4R agonists recruiting beta-arrestin, primary screen, cell-based, luminescence, agonist arm of biased-ligand search | Melanocortin receptor 4 (Homo sapiens), P32245 | U2OS MC4R beta-arrestin complementation; percent of melanotan II response, DMSO zero | activation, % at 8.9 µM | 360,000 tested, 0.98% active | AID 540308, 2011;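 active means activation above a per-plate cutoff, the mean activation of sample wells on that plate plus 3 SD, cut at about 8% in these data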
NR1D1 mod conf – modulators of Rev-erb alpha DNA binding, confirmation, biochemical, FITC-DNA, fluorescence polarization, single point; 3,000 tested, 61% active; activation, % at 25 µM; shares compounds with Rev-erbA mod; 90 min;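 active means activation at or above a set limit, or at least 3 SD above the negative control mean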;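 further: 0% = 35 nM protein with DMSO and 100% = 750 nM protein high control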
RORg counter – modulation of RORgamma DNA binding, dose response, counter-screen for Rev-erb alpha modulator project, biochemical, fluorescence polarization, FITC-DNA. shares compounds with Rev-erbA mod. purified RORgamma protein-FITC-DNA binding. IC50, µM. 910 tested, 8% active;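 active means Compounds whose fitted half-maximal concentration for disrupting protein-DNA binding is below 10 micromolar; the record names Rev-erb in its text, so the target is in doubt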
* = called active by the depositor; i = inactive; . = not tested or not shown.

SMILES	MC4R antag cAMP	Rev-erbA mod	PG9 Ab binder	NR2E3 ag-1	NR2E3 ag-2	MC4R barr agon	NR1D1 mod conf	others
CC(=O)Nc1ccc(-c2cc(-c3ccc(NC(C)=O)cc3)nc(-c3ccccc3)n2)cc1	12	41*	-2	6	-3	1	24*
Cc1ccc(Cl)cc1N1CCN(Cc2nc3c(c(=O)[nH]c(=O)n3C)n2Cc2ccccc2F)CC1	-1	29*	-3	-2	-34	1	19*
Nc1ccccc1C(=O)Nc1nccs1	16	-3	1	3	-18	2	.
COCCn1c(-c2ccc(Cl)cc2Cl)nc2c(c(=O)c3ccccc3n2C)c1=O	-1	65*	-2	0	-10	-2	23*
NC(=O)C1CCN(CC(=O)Nc2ccccc2Sc2ccc(Cl)cc2)CC1	12	-2	-2	6	-6	-2	.
COc1ccc(C2NC(=O)c3ccccc3N2)c(OC)c1OC (centres undefined)	-3	-2	0	.	-10	-2	.
CC(C)N1C(=O)c2ccccc2NC(=O)C1C(=O)NC1CC1 (centres undefined)	.	-1	-3	.	.	.	.
COc1ccc(-c2c(C#N)c(SCC(=O)Nc3ccccc3)nc3c2CCCC3)cc1	6	45*	-5	2	7	0	29*
COc1ccc(NC(=O)C2CCCN2C(=O)Nc2ccccc2)cc1OC (centres undefined)	-3	4	0	3	-22	-2	.
Cc1ccc(-c2c(C#N)c(N)n(-c3ccc(Cl)cc3)c(=O)c2C#N)cc1	3	38*	2	.	18	-2	29*	RORg counter=>40
CC[C@]12c3[nH]c4ccccc4c3CCN1C(=O)C(CC(=O)NCCC1=CCCCC1)C[C@@H]2C(=O)N1CCN(C(=O)c2ccco2)CC1 (some centres undefined)	5	10	0	.	7	-1	.
O=C(N/N=C/c1cccc2ccccc12)c1cccnc1	-16	6	-2	-3	-30	-1	.
CCC(Sc1nc2ccsc2c(=O)n1Cc1ccc(C(=O)O)cc1)C(=O)Nc1ccc(C)c(Cl)c1 (centres undefined)	21	-5	2	2	-17	-3	.
COc1ccccc1CN1CC(C(=O)NCc2nccn2C)CCC1=O (centres undefined)	4	20*	-2	-1	-17	-2	4
CCc1nn(CC(=O)NCCCc2ccccc2)c(=O)c2cc3c(OC)cccc3n12	2	31*	0	2	-10	-2	4
CCn1cc(C(=O)NCCc2ccc(Cl)cc2)c(=O)c2cc(S(=O)(=O)N(C)C)ccc21	6	44*	0	.	4	1	27*
Cc1sc2c(c1C)c(=O)n(-c1ccc(Cl)cc1)c(=O)n2Cc1cc(=O)n2ccccc2n1	8	37*	-1	-2	15	4	27*
O=C1C2C(C(=O)N1/N=C/c1ccc([N+](=O)[O-])o1)C1C=CC2C12CC2 (centres undefined)	26	6	0	1	2	-2	.
Cc1ccc(-c2nc3ccc(C)cn3c2Cc2cccc(Cl)c2)cc1	.	3	-2	.	-88	.	.
Cc1cc2c(s1)c1cnn(Cc3c(Cl)ccc(C)c3F)c(=O)c1n2C	.	233*	.	.	.	.	81*	RORg counter=>40
O=C(C(=O)N1CCN(S(=O)(=O)c2ccc(F)cc2)CC1)c1cccc(C(F)(F)F)c1	.	13	1	.	.	.	.
Cc1cc(C)cc(NC(=S)/C(=C(\[O-])c2ccc(Cl)cc2Cl)[n+]2ccc(C(C)(C)C)cc2)c1	4	36*	-3	3	0	-2	31*	RORg counter=7.9*
Cc1cccc(CS(=O)(=O)c2ncc(Cl)c(C(=O)Nc3c(C)cccc3C)n2)c1	27	2	2	1	17	-6	.
O=C(N1CCOCC1)N1c2ccccc2Sc2ccccc21	5	-5	0	-2	-5	1	.
COc1ccc(CNC(=O)CN2C(=O)C3CCCN3c3ncc(Cl)cc32)cc1 (centres undefined)	10	43*	2	1	-6	0	36*
SMILES	MC4R antag cAMP	Rev-erbA mod	PG9 Ab binder	NR2E3 ag-1	NR2E3 ag-2	MC4R barr agon	NR1D1 mod conf	others
O=C(COc1ccc2c(-c3ccccc3)cc(=O)oc2c1)Nc1ccc(CCO)cc1	-4	53*	6	-16	-15	-2	25*
CC(C)(C)c1nc(SCC(=O)Nc2ccc(N3CCOCC3)cc2)c2ccccc2n1	3	53*	3	-3	-3	-2	17*
COC(=O)C1=C(COc2ccc(F)cc2)NC(=O)NC1c1ccc(C)cc1C (centres undefined)	24	-2	0	1	13	3	.
Cc1ccc(NC(=O)NNC(=O)c2snnc2C)cc1	9	-6	-1	0	-15	-3	.
CN(C)/C=C1\C=C2C(=O)c3ccccc3N2C1=O	-45	340*	-18	-11	-29	-2	229*	RORg counter=1.1*
CN1CCS/C1=C\C=C1/SC(=S)N(CC(=O)O)C1=O	-36	293*	-17	.	-7	-3	173*	RORg counter=>40
Brc1cccc(-c2nnc(SCc3nc4ccccc4[nH]3)o2)c1	-2	8	0	0	-9	-3	.
CC(C)(C)C(=O)Nc1cc(S(=O)(=O)N2CCCCC2)ccc1N1CCCCC1	6	39*	-3	5	-1	-1	38*	RORg counter=>40
Cc1ccccc1/C=C1\SC(=S)N(/N=C/c2cc([N+](=O)[O-])ccc2O)C1=O	0	22*	-2	-4	1	-1	4
N=C1c2ccccc2CN1NC(=O)c1cccc(S(=O)(=O)N2CCOCC2)c1	13	-7	1	2	-3	-2	.
COc1ccc(-c2nc(N)ncc2Oc2ccccc2Br)c(O)c1	9	104*	-1	2	-50	3	81*	RORg counter=>40
Cc1cc(=O)[nH]c(N/N=C/c2ccccc2Cl)n1	4	0	-1	-1	-49	-1	.
COc1ccccc1NC(=O)C1=C(C)Nc2ncnn2C1c1cccs1 (centres undefined)	3	-3	2	2	-12	-1	.
